This passage reports IC50, inhibition and Activity results from ChEMBL document CHEMBL4680101, “Discovery and Optimization of Allosteric Inhibitors of Mutant Isocitrate Dehydrogenase 1 (R132H IDH1) Displaying Activity in Human Acute Myeloid Leukemia Cells” (J Med Chem, 2016).

Data set [1] has as its target T1, Isocitrate dehydrogenase [NADP] cytoplasmic (Homo sapiens, UniProt O75874, R132H). Kind of data set: Allosteric inhibition of IDH1 R132H mutant (unknown origin) expressed in HEK293T cells assessed as reduction in 2-HG production incubated for 48 hrs by LC-MS/MS analysis. The data set is classed as cell-based. Put shortly: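 HEK293T cells reverse-transfected with pcDNA3.1 IDH1 R132H (Lipofectamine 2000), 6 h at 37 °C in 1% FBS plating medium, then assay medium. Compound added in DMSO (0.15% final), 48 h at 37 °C. Medium 2-HG quantified by HILIC LC-MS/MS with D3-2-HG internal standard, normalised to Hoechst nuclear count. Mean of two biological replicates.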
Target sequence in this assay (O75874 2-414 R132H limits assumed): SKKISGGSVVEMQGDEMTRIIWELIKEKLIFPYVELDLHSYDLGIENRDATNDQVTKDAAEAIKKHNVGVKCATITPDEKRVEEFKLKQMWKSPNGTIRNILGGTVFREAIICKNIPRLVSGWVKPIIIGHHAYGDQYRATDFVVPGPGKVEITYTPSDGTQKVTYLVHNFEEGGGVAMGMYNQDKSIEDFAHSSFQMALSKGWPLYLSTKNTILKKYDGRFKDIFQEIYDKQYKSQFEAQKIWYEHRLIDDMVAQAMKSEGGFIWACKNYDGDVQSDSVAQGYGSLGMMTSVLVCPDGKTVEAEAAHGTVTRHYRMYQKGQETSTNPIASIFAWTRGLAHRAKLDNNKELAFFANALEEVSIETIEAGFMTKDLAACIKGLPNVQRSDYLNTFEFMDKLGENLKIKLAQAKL

Another data set has as its system HeLa. Kind of data set: Cytotoxicity in human HeLa cells. Type of data set: cell-based.
Data set [2] deals with T1, Isocitrate dehydrogenase [NADP] cytoplasmic. Kind of data set: Inhibition of IDH1 R132H mutant (unknown origin) using alpha-ketoglutarate and NADPH incubated for 60 mins by fluorescence based assay.
Target sequence in this assay (O75874 2-414 R132H limits assumed): as above
In data set [3] the target is Isocitrate dehydrogenase [NADP] cytoplasmic (Homo sapiens, UniProt O75874, R132C). The data set is described as follows: Inhibition of IDH1 R132C mutant (unknown origin) using alpha-ketoglutarate and NADPH incubated for 30 mins by fluorescence based assay. The procedure, abridged: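 IDH1 R132C (100 nM) in 20 mM Tris pH 7.5, 10 mM MgCl2, 150 mM NaCl, 0.03% BSA with 0.5 mM α-ketoglutarate and 50 µM NADPH. Reaction 30 min at 26 °C. NADPH consumption read via diaphorase/resazurin coupling, resorufin fluorescence Ex544/Em590.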

Data set [4] has as its target 11-beta-hydroxysteroid dehydrogenase 1 (Homo sapiens, UniProt P28845). Kind of data set: Inhibition of active recombinant human N-terminal His-tagged 11-betaHSD1 expressed in Escherichia coli using cortisone, NADPH and glucose-6-phosphate incubated for 2 hrs by glucose-6-phosphate dehydrogenase based coupled HTRF immuno-competitive assay. The procedure, abridged:
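Coupled HTRF immuno-competitive assay: 11β-HSD1 (1.5 µg/ml) in 100 mM potassium phosphate pH 7.6 with 160 nM cortisone, 1 mM EDTA, 1 mM glucose-6-phosphate and 12.5 µg/ml G6PD, started with 0.1 mM NADPH. Reaction 30 min at 37 °C, stopped with glycyrrhetinic acid in cortisol-d2, then anti-cortisol cryptate for 2 h at room temperature. TR-FRET read-out.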

Data set [5] deals with Isocitrate dehydrogenase [NADP] cytoplasmic (Homo sapiens), O75874 [R132H]. Kind of data set: (§1) Allosteric inhibition of Myc-tagged IDH1 R132H mutant (unknown origin) expressed in human THP-1 cells assessed as inhibition of 2-HG production incubated for 5 days in presence of doxycycline by LC-MS/MS analysis. The data set is classed as cell-based. The conditions noted are these: filed as negative allosteric modulator, time 5.0 day. The procedure, abridged: (§2)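 THP1 cells carrying doxycycline-inducible Myc-tagged IDH1 R132H (lentiviral, blasticidin-selected) cultured 5 days with doxycycline and compound. 2-HG measured by HILIC LC-MS/MS after solid-phase extraction, D3-2-HG internal standard, against a medium-spiked standard curve. Mean of two biological replicates.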

Data set [6] deals with T1, Isocitrate dehydrogenase [NADP] cytoplasmic. The data set is described as §1. The data set is classed as cell-based. Put shortly:
as §2
Target sequence in this assay (O75874 whole entry R132H): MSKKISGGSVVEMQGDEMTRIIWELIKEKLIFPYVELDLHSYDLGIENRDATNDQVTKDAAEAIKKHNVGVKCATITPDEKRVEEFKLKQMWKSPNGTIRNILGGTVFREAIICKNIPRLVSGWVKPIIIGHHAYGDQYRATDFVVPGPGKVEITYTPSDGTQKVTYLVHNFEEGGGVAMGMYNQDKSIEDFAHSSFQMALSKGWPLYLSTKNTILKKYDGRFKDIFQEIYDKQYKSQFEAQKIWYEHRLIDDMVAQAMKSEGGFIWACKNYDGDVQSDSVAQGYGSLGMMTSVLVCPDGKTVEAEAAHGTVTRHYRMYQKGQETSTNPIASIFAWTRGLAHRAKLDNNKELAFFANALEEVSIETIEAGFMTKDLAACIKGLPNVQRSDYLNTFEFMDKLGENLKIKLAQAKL

Data set [7] concerns Isocitrate dehydrogenase [NADP] cytoplasmic (Homo sapiens), O75874 [R132H]. The data set is described as follows: Allosteric inhibition of Myc-tagged IDH1 R132H mutant (unknown origin) expressed in human THP-1 cells assessed as inhibition of 2-HG production at >=10 uM incubated for 5 days in presence of doxycycline by LC-MS/MS analysis. The conditions noted are these: filed as negative allosteric modulator, dose microM >=10, time 5.0 day. Type of data set: cell-based. The procedure, abridged:
as §2

In another data set the test system is THP-1. Kind of data set: Effect on cell proliferation in human THP-1 cells. Type of data set: ADME, cell-based.
Data set [8] can be described thus: Effect on cell differentiation in human THP-1 cells. Type of data set: ADME, cell-based.
Data set [9] relates to Leukemic blast cell. The data set is described as follows: Induction of myeloid differentiation in human primary AML blast cells from patient with IDH1 R132H mutation assessed as up-regulation of CD11b at 1 times to 8 times IC50 incubated for 14 days by flow cytometry. Type of data set: functional, tissue-based. The conditions noted are these: time 14.0 day. Put shortly:
(§3)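 Primary AML cells (≥80% blasts), 2 x 10^4 per condition in methylcellulose with cytokines (IL-3, IL-6, IL-11, FLT3L, SCF, TPO, G-CSF, EPO). Compound at 1x, 4x, 8x cellular IC50 or DMSO (1:1000), 14 days at 37 °C. Recovered cells stained for CD11b, CD15 and CD117, ≥30 min at 4 °C, read by flow cytometry.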

Data set [10] concerns Leukemic blast cell. The data set is described as follows: Induction of myeloid differentiation in human primary AML blast cells from patient with IDH1 R132H mutation assessed as up-regulation of CD15 at 1 times to 8 times IC50 incubated for 14 days by flow cytometry. The data set is classed as functional, tissue-based. The conditions noted are these: time 14.0 day. The procedure, abridged:
as §3

In data set [11] the test system is Leukemic blast cell. Kind of data set: Induction of myeloid differentiation in human primary AML blast cells from patient with IDH1 R132H mutation assessed as down-regulation of CD117 at 1 times to 8 times IC50 incubated for 14 days by flow cytometry. Conditions: time 14.0 day. The data set is classed as functional, tissue-based. Put shortly: as §3
Data set [12] relates to Leukemic blast cell. The data set is described as follows: Induction of myeloid differentiation in human primary AML blast cells from patient with IDH1 R132H mutation assessed as induction of mature cellular morphology at 1 times to 8 times IC50 incubated for 14 days by cytospin based analysis. The data set is classed as functional, tissue-based. The conditions noted are these: time 14.0 day. Put shortly: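 Primary IDH1 R132H AML cells in cytokine-supplemented methylcellulose with compound or DMSO vehicle for 14 days. Cells recovered by dilution in PBS and centrifugation, then examined on cytospin preparations for morphology.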

For data set [13], the system named is Leukemic blast cell. Kind of data set: Induction of myeloid differentiation in human primary AML blast cells from patient with IDH1 R132H mutation assessed as increase in clonogenic activity at 1 times to 8 times IC50 incubated for 14 days by cytospin based analysis. Type of data set: functional, tissue-based. The conditions noted are these: time 14.0 day. Put shortly:
(§4)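 Primary AML cells (≥80% blasts) seeded at 2 x 10^4 per condition in cytokine-supplemented methylcellulose with compound or DMSO vehicle (1:1000), 37 °C, 5% CO2. Colonies scored and counted after 14 days, expressed relative to vehicle control. Three independent experiments, mean ± standard error.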

Data set [14] has as its system Leukemic blast cell. Kind of data set: Induction of myeloid differentiation in human primary AML blast cells from patient with wild type IDH1 assessed as increase in clonogenic activity at 1 times to 8 times IC50 incubated for 14 days by cytospin based analysis. The data set is classed as functional, tissue-based. The conditions noted are these: time 14.0 day. Put shortly: as §4

In data set [15] the test system is Leukemic blast cell. The data set is described as follows: Induction of myeloid differentiation in human primary AML blast cells from patient with wild type IDH1 assessed as up-regulation of CD11b at 1 times to 8 times IC50 incubated for 14 days by flow cytometry. The data set is classed as functional, tissue-based. Conditions: time 14.0 day. Put shortly: as §3

Data set [16] has as its system Leukemic blast cell. Kind of data set: Induction of myeloid differentiation in human primary AML blast cells from patient with wild type IDH1 assessed as up-regulation of CD15 at 1 times to 8 times IC50 incubated for 14 days by flow cytometry. Type of data set: functional, tissue-based. The conditions noted are these: time 14.0 day. Put shortly:
as §3

Data set [17] concerns Leukemic blast cell. Kind of data set: Induction of myeloid differentiation in human primary AML blast cells from patient with wild type IDH1 assessed as down-regulation of CD117 at 1 times to 8 times IC50 incubated for 14 days by flow cytometry. The data set is classed as functional, tissue-based. Conditions: time 14.0 day. The procedure, abridged: as §3
Data set [18] has as its target Isocitrate dehydrogenase [NADP] cytoplasmic (Homo sapiens, UniProt O75874). Kind of data set: Inhibition of wild type IDH1 (unknown origin) using isocitrate and NADP incubated for 30 mins by fluorescence based assay.
In data set [19] the target is T2, Isocitrate dehydrogenase [NADP], mitochondrial (Homo sapiens, UniProt P48735).
T2 sequence (P48735 whole entry): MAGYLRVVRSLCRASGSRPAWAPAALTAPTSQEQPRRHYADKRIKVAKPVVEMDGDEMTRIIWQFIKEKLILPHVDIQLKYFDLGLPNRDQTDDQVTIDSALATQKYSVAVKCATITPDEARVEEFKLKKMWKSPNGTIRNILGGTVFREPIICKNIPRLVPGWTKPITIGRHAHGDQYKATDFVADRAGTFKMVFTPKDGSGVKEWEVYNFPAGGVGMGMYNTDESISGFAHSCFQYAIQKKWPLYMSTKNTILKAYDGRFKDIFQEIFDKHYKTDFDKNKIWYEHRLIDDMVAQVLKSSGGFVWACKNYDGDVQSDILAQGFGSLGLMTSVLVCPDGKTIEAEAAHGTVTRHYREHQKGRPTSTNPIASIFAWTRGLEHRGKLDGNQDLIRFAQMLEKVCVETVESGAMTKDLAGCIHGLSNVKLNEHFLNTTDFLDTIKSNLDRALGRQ
The data set is described as follows: Inhibition of wild type IDH2 (unknown origin) using isocitrate and NADP incubated for 60 mins by fluorescence based assay.

Data set [20] concerns the target Glucose-6-phosphate 1-dehydrogenase (Homo sapiens, UniProt P11413). Kind of data set: Inhibition of wild type G6PD (unknown origin) using glucose-6-phosphate and NADP incubated for 30 mins by fluorescence based assay.

Activity calls are given as the source filed them. The rule behind the calls is not given here. Bounds are passed on as bounds.

Isocitrate dehydrogenase [NADP] cytoplasmic (Homo sapiens), O75874 [R132H], sequence (O75874 whole entry R132H): as the sequence (O75874 whole entry R132H) above
Glucose-6-phosphate 1-dehydrogenase, sequence (P11413 whole entry): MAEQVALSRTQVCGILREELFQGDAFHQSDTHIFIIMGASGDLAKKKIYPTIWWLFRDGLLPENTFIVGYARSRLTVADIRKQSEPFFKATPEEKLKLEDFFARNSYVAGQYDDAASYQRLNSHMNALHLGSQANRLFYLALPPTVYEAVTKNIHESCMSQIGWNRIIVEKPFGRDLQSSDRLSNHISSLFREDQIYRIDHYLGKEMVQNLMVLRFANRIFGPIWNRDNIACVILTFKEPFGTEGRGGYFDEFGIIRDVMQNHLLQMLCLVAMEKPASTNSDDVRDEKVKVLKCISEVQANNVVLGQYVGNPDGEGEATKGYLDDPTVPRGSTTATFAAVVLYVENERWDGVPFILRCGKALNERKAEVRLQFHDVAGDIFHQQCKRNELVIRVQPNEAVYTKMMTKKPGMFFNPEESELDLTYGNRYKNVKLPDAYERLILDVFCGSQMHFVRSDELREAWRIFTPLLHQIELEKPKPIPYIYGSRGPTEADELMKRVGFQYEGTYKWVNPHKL
11-beta-hydroxysteroid dehydrogenase 1, sequence (P28845 whole entry): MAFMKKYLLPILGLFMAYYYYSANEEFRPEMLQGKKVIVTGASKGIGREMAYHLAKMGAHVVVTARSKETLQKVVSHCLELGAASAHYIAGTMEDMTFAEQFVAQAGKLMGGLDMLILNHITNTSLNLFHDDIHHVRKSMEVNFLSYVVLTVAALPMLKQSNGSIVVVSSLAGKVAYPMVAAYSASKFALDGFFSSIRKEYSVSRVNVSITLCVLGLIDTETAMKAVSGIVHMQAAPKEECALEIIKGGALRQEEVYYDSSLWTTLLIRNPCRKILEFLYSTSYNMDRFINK
Isocitrate dehydrogenase [NADP] cytoplasmic (Homo sapiens, UniProt O75874, R132C), sequence (O75874 2-414 R132C limits assumed): as the sequence (O75874 2-414 R132H limits assumed) above, with H131C counted along it
Isocitrate dehydrogenase [NADP] cytoplasmic (Homo sapiens, UniProt O75874), sequence (O75874 whole entry): as the sequence (O75874 whole entry R132H) above, with H132R counted along it

In the case of `CC(C)CCOc1nc(N2CCC[C@@H](CC(=O)O)C2)ccc1C(=O)NC1C2CC3CC1CC(O)(C3)C2` (stereo partly specified), the IC50 in data set [1] is 8.5 µM; with HeLa, over 30 µM; in data set [2], 1.3 µM.

On to `CC(C)CCOc1nc(N2C[C@@H]3[C@H](C2)[C@H]3C(=O)O)ccc1C(=O)NC1C2CC3CC1CC(O)(C3)C2` (stereo partly specified), for which the IC50 in data set [3] was 0.47 µM; in [4], 0.009 µM; in [1] it was 2.3 µM; in the data set with HeLa it was over 30 µM; in data set [6], 1.9 µM; in data set [18], over 50 µM. In addition, the IC50 is over 50 µM in [19], over 50 µM in data set [20] and 0.27 µM in data set [2]. The inhibition result in data set [5] was “Dose-dependent effect”; in data set [7], 100%. Besides, the Activity result (with THP-1; in data set [8]) was “Non-Toxic” each time. Also, the outcome in the data set with Leukemic blast cell [9], with Leukemic blast cell [10], in the data set with Leukemic blast cell [11], in the data set with Leukemic blast cell [12] and in the data set on Leukemic blast cell [13] was Active. Further, the result with Leukemic blast cell [14], in the data set on Leukemic blast cell [15], in the data set on Leukemic blast cell [16] and with Leukemic blast cell [17] was inactive.

Take `COc1nc(N2CCC[C@@H](CC(=O)O)C2)ccc1C(=O)NC1CCCCC1`: the IC50 was over 30 µM in [1], over 30 µM in the data set with HeLa and over 50 µM in data set [2].

Regarding `O=C(O)C[C@@H]1CCCN(c2ccc(C(=O)NC3CCCCC3)c(OCc3ccccc3F)n2)C1`, the IC50 in data set [1] is 16 µM; in the data set with HeLa, over 30 µM; in data set [2] it was 5.6 µM.
